Measured values from ChEMBL document CHEMBL1122607, “Heterocyclic analogues of chlorcyclizine with potent hypolipidemic activity” (J Med Chem, 1984).

Key:
[1] = tested on: Rattus norvegicus; experiment: Hypolipidemic activity was measured as reduction in rat serum cholesterol after oral administration in male Wistar rats at 30 mg / (kg day); type: functional
Outline: (§1)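 Cholesterol-fed rats given the test compound orally by gavage on the last 3 days, with controls receiving vehicle (0.5% tragacanth mucilage). After overnight starvation, rats were killed under CO2 3 h after the last dose and bled by cardiac puncture. Serum cholesterol and triglyceride were measured by autoanalyzer and expressed as percentage reduction from control levels, with Student's t test.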

[2] = tested on: Rattus norvegicus; experiment: Hypolipidemic activity was measured as reduction in rat serum cholesterol after oral administration in male Wistar rats at 1 mg / (kg day); type: functional; outline: as §1
[3] = tested on: Rattus norvegicus; experiment: Hypolipidemic activity was measured as reduction in rat serum cholesterol after oral administration in male Wistar rats at 100 mg/(kg day); type: functional; outline: as §1
[4] = tested on: Rattus norvegicus; experiment: Hypolipidemic activity was measured as reduction in rat serum triglyceride after oral administration in male Wistar rats at 1 mg / (kg day); type: functional; outline: as §1
[5] = tested on: Rattus norvegicus; experiment: Minimum effective dose (MED) is the dose (mg/kg)that cause significant reduction in serum cholesterol of 30% compared to concurrent controls.; type: functional; set-up: unit: mg/kg
Outline: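 MED was calculated from the log dose/response curve as the dose giving a statistically significant 30% fall in serum cholesterol versus concurrent controls. Measured in the 3-day oral cholesterol-fed rat screen, or in a 2-week test: groups of eight young male Wistar rats on cholesterol/cholic acid-supplemented or normal diet, dosed orally by gavage daily for 14 days, vehicle 0.5% tragacanth mucilage.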

[6] = tested on: Rattus norvegicus; experiment: Hypolipidemic activity was measured as reduction in rat serum triglyceride after oral administration in male Wistar rats at 10 mg / (kg day); type: functional; outline: as §1
[7] = tested on: Rattus norvegicus; experiment: Hypolipidemic activity was measured as reduction in rat serum triglyceride after oral administration in male Wistar rats at 30 mg / (kg day); type: functional; outline: as §1
[8] = tested on: Rattus norvegicus; experiment: Hypolipidemic activity was measured as reduction in rat serum triglyceride after oral administration in male Wistar rats at 3 mg / (kg day);; type: functional; outline: as §1
[9] = tested on: Rattus norvegicus; experiment: Hypolipidemic activity was measured as reduction in rat serum cholesterol after oral administration in male Wistar rats at 3 mg / (kg day);; type: functional; outline: as §1
[10] = tested on: Rattus norvegicus; experiment: Hypolipidemic activity was measured as reduction in rat serum triglyceride after oral administration in male Wistar rats at 100 mg / (kg day); type: functional; outline: as §1
[11] = tested on: Rattus norvegicus; experiment: Hypolipidemic activity was measured as reduction in rat serum cholesterol after oral administration in male Wistar rats at 10 mg / (kg day); type: functional; outline: as §1
[12] = (§2) The therapeutic safety margin (TSM) is the ratio of the minimum lethal dose (mg/kg)to the MED; type: ADME, organism-based; settings: in vivo
Outline: (§3)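 Young male Wistar rats, eight per group, on cholesterol/cholic acid-supplemented or normal diet; graded oral gavage doses daily for 14 days; vehicle controls (0.5% tragacanth mucilage). Mortalities recorded to give the minimum lethal daily dose. After overnight fasting, serum cholesterol assayed by autoanalyzer. MED is the dose giving a significant (t test) 30% cholesterol fall, from the log dose/response curve. TSM = minimum lethal dose/MED.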

[13] = tested on: Rattus norvegicus; experiment: Hypolipidemic activity was measured as reduction in rat serum triglyceride after oral administration in male Wistar rats at 50 mg / (kg day); type: functional; outline: as §1
[14] = tested on: Rattus norvegicus; experiment: Hypolipidemic activity was measured as reduction in rat serum triglyceride after oral administration in male Wistar rats at 2.5 mg / (kg day); type: functional; outline: as §1
[15] = tested on: Rattus norvegicus; experiment: Hypolipidemic activity was measured as reduction in rat serum triglyceride after oral administration in male Wistar rats at 5 mg / (kg day); type: functional; outline: as §1
[16] = tested on: Rattus norvegicus; experiment: Hypolipidemic activity was measured as reduction in rat serum cholesterol after oral administration in male Wistar rats at 50 mg / (kg day); type: functional; outline: as §1
[17] = tested on: Rattus norvegicus; experiment: Hypolipidemic activity was measured as reduction in rat serum cholesterol after oral administration in male Wistar rats at 2.5 mg / (kg day); type: functional; outline: as §1
[18] = tested on: Rattus norvegicus; experiment: Hypolipidemic activity was measured as reduction in rat serum cholesterol after oral administration in male Wistar rats at 5 mg / (kg day); type: functional; outline: as §1
[19] = tested on: Rattus norvegicus; experiment: Hypolipidemic activity was measured as reduction in rat serum cholesterol after oral administration in male Wistar rats at 100 mg / (kg day); type: functional; outline: as §1
[20] = tested on: Rattus norvegicus; experiment: Hypolipidemic activity was measured as reduction in rat serum cholesterol after oral administration in male Wistar rats at 200 mg/(kg day); type: functional; outline: as §1
[21] = tested on: Rattus norvegicus; experiment: Hypolipidemic activity was measured as reduction in rat serum triglyceride after oral administration in male Wistar rats at 3 mg / (kg day); type: functional; outline: as §1
[22] = tested on: Rattus norvegicus; experiment: Hypolipidemic activity was measured as reduction in rat serum cholesterol after oral administration in male Wistar rats at 3 mg / (kg day); type: functional; outline: as §1
[23] = tested on: Rattus norvegicus; experiment: Hypolipidemic activity was measured as reduction in rat serum triglyceride after oral administration in male Wistar rats at 1; type: functional; outline: as §1
[24] = tested on: Rattus norvegicus; experiment: Hypolipidemic activity was measured as reduction in rat serum triglyceride after oral administration in male Wistar rats at 200 mg / (kg day); type: functional; outline: as §1
[25] = tested on: Rattus norvegicus; experiment: Hypolipidemic activity was measured as reduction in rat serum cholesterol after oral administration in male Wistar rats at 20 mg / (kg day); type: functional; outline: as §1
[26] = tested on: Rattus norvegicus; experiment: Hypolipidemic activity was measured as reduction in rat serum cholesterol after oral administration in male Wistar rats at 200 mg / (kg day); type: functional; outline: as §1
[27] = tested on: Rattus norvegicus; experiment: Hypolipidemic activity was measured as reduction in rat serum triglyceride after oral administration in male Wistar rats at 20 mg / (kg day); type: functional; outline: as §1
[28] = tested on: Rattus norvegicus; experiment: xHypolipidemic activity was measured as reduction in rat serum cholesterol after oral administration in male Wistar rats at 10 mg / (kg day); type: functional; outline: as §1
[29] = as §2; type: functional; outline: as §3

## Cc1noc(C)c1C(c1ccc(C(C)C)cc1)N1CCNCC1 (stereo not drawn)
[1]
  Reduction: 85%
[2]
  Reduction: 19%
[3]
  Reduction: 86%
[4]
  Reduction: 22%
[5]
  MED: 1
[6]
  Reduction: 82%
[7]
  Reduction: 94%
[8]
  Reduction: 45%
[9]
  Reduction: 72%
[10]
  Reduction: 96%
[11]
  Reduction: 76%
[12]
  therapeutic safety margin (minimum lethal dose / MED): 50

## CC(C)c1ccc(C(c2ccns2)N2CCN(C)CC2)cc1 (stereo not drawn)
[13]
  Reduction: 67%
[14]
  Reduction: 15%
[3]
  Reduction: 86%
[15]
  Reduction: 29%
[5]
  MED: 6
[16]
  Reduction: 82%
[6]
  Reduction: 63%
[10]
  Reduction: 81%
[17]
  Reduction: 26%
[18]
  Reduction: 39%
[11]
  Reduction: 57%
[12]
  therapeutic safety margin (minimum lethal dose / MED): 14

## Cc1cc(C(c2ccccc2)N2CCN(C)CC2)sn1 (stereo not drawn)
[19]
  Reduction: 21%
[20]
  Reduction: 36%

## Cc1noc(C)c1C(c1ccc(C(C)C)cc1)N1CCN(CCO)CC1 (stereo not drawn)
[1]
  Reduction: 77%
[2]
  Reduction: 5%
[21]
  Reduction: 29%
[3]
  Reduction: 84%
[5]
  MED: 2
[6]
  Reduction: 56%
[7]
  Reduction: 16%
[22]
  Reduction: 50%
[10]
  Reduction: 84%
[11]
  Reduction: 76%
[23]
  Reduction: 7%
[12]
  therapeutic safety margin (minimum lethal dose / MED): 100

## Cc1cc(C(c2ccc(Cl)cc2)N2CCN(C)CC2)sn1 (stereo not drawn)
[19]
  Reduction: 15%
[24]
  Reduction: 19%
[10]
  Reduction: 2%
[20]
  Reduction: 67%

## Cc1cc(C(c2ccccc2C)N2CCN(C)CC2)sn1 (stereo not drawn)
[13]
  Reduction: 26%
[5]
  MED: 22
[16]
  Reduction: 56%
[24]
  Reduction: 84%
[25]
  Reduction: 27%
[26]
  Reduction: 65%
[27]
  Reduction: 14%
[12]
  therapeutic safety margin (minimum lethal dose / MED): 10

## Cc1cc(C(c2ccccc2Cl)N2CCN(C)CC2)sn1 (stereo not drawn)
[13]
  Reduction: 50%
[3]
  Reduction: 61%
[5]
  MED: 30
[16]
  Reduction: 63%
[25]
  Reduction: 16%
[10]
  Reduction: 44%
[27]
  Reduction: 8%
[12]
  therapeutic safety margin (minimum lethal dose / MED): 15

## CCC(C)c1ccc(C(c2cc(C)ns2)N2CCN(C)CC2)cc1 (stereo not drawn)
[1]
  Reduction: 67%
[3]
  Reduction: 72%
[5]
  MED: 14
[6]
  Reduction: 15%
[28]
  Reduction: 19%
[7]
  Reduction: 55%
[10]
  Reduction: 87%
[12]
  therapeutic safety margin (minimum lethal dose / MED): 20

## CN1CCN(C(c2ccccc2)c2ccccc2)CC1 [CYCLIZINE]
[5]
  MED: 30
[29]
  Ratio: 10
